The source of these data is PMC3755765 (ChemMedChem, 2013).

For orientation: MIC50 means an inhibitory concentration at the 50% level, which refers to growth in some studies and to a panel of isolates in others.

≈ marks a conversion by molar mass, not a printed value. Where “and” joins values, the source holds several entries; their conditions need not be identical. Identical values can stand only once. Entries after “also recorded” stand apart in the source; their conditions may differ. Like-named read-outs stand apart in the source and are kept apart here. A value given as a limit tells only on which side of the number the result lay.

Data set [1] relates to P. falciparum strain D6 (CDC/Sierra Leone). The data set is described as follows: Malaria SYBR Green I-based fluorescence assay, strain D6. It counts as cell-based. The settings on record: Plasmodium falciparum, D6, 72 h, read-out: SYBR Green D6 IC50. The essentials:
(§1)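 Late-ring or early-trophozoite parasites at 0.3% starting parasitemia and 2% hematocrit were added to plates predosed with quadruplicate 12-point two-fold dilutions in DMSO (final […]), with mefloquine as reference. Plates were incubated 72 h at 37°C under 5% CO2/5% O2/90% N2, lysed with Tris/EDTA/Triton X/saponin buffer with SYBR Green I (final 10x), kept dark 24 h at RT, and read as RFU. A chloroquine batch control at 2000 ng/ml validated each run.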

Data set [2] relates to P. falciparum strain TM91C235 (WRAIR, Thailand, chloroquine resistant). The data set is described as follows: Malaria SYBR Green I-based fluorescence assay, strain TM91C235. It counts as cell-based. The settings on record: Plasmodium falciparum, 72 h, read-out: SYBR Green C235 IC50. The essentials:
as §1

The subject of a further data set is T. gondii tachyzoites. The data set is described as follows: Parasite tissue culture assay: inhibition of T. gondii tachyzoites in HFF. The settings on record: for Activity in the parasite-based assay: T. gondii tachyzoites; for MIC50 / IC50: Toxoplasma gondii. In kind it is cell-based, Toxoplasma gondii.
In data set [3] the test system is Human Foreskin Fibroblasts (HFF). The data set is described as follows: Toxicity for host cells. The settings on record: for Parasite tissue culture assay HFF (HFF toxicity): human foreskin fibroblasts, highest concentration tested 10 μM.
The target of another data set is T1, TgENR (Toxoplasma gondii, UniProt Q6UCJ9).
T1 sequence (Q6UCJ9 28-417): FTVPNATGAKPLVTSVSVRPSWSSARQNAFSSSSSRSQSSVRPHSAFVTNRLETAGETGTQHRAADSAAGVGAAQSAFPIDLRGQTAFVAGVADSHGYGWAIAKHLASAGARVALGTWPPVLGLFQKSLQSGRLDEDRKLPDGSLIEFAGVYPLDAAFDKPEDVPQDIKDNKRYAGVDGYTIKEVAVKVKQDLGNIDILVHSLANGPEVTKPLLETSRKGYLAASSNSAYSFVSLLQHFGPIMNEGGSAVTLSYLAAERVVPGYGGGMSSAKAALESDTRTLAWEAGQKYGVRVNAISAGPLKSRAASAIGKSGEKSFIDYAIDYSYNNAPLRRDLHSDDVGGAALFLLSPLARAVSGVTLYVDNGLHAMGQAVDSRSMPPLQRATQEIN
The data set is described as follows: TgENR enzyme assay. The settings on record: for Activity in the enzyme-based assay: purified TgENR; for inhibition at 1 µM: read-out: Cpd. conc. [1 μM]/% Inh.: percentage of inhibition of TgENR; for TgENR IC50 fold lower than that of analog 9c: 38 and 54 nM vs 130 nM. It counts as biochemical.

The mark [4] stands for this setting: 72 h, read-out: Parasite tissue culture assay MIC50.

Consider `O=C(c1ccccc1)c1ccc(Oc2ccc(Cl)cc2Cl)c(O)c1` [Compound 43b, [4-(2,4-Dichlorophenoxy)-3-hydroxyphenyl](phenyl)methanone], for which the IC50 in data set [1] was more than 2 µg/mL; in data set [2], more than 2 µg/mL; at TgENR, 750 nM. Further, the “Activity in the parasite-based assay” value with T. gondii tachyzoites is recorded as “ineffective”. Further, in the data set with T. gondii tachyzoites (setting [4]), the MIC50 is more than 10 µM. Also, the “Parasite tissue culture assay HFF (HFF toxicity)” value (shortened to “Parasite tissue culture assay HFF”) in data set [3] was more than 10 µM. Further, the “Activity in the enzyme-based assay” value on TgENR is listed as “only weak activity; also recorded: only weak inhibition”. On TgENR, the inhibition at 1 µM was 78%.

As to `Oc1cc(Cn2cc(-c3ccccc3)nn2)ccc1Oc1ccc(Cl)cc1Cl` [Compound 9b, 2-(2,4-Dichlorophenoxy)-5-[(4-phenyl-1H-1,2,3-triazol-1-yl)methyl]phenol], the “Activity in the parasite-based assay” value in the data set with T. gondii tachyzoites was “inactive”. For the same compound, the MIC50 in the data set with T. gondii tachyzoites (setting [4]) was more than 10 µM. Moreover, the “Parasite tissue culture assay HFF” value in data set [3] is more than 10 µM. For the same compound, at TgENR, the IC50 is 54 nM, the “TgENR IC50 fold lower than that of analog 9c” value was approximately 2 fold and the inhibition at 1 µM was 93%.

For the compound `CCCCCCNCc1ccc(Oc2ccc(Cl)cc2O)c(Cl)c1` [Compound 41a, 5-Chloro-2-[2-chloro-4-[(hexylamino)methyl]phenoxy]phenol], the “Activity in the parasite-based assay” value in the data set on T. gondii tachyzoites was “activity comparable to or better than that of triclosan”. Besides, the MIC50 in the data set on T. gondii tachyzoites (setting [4]) turned out to be 1 µM (≈ 0.368 µg/mL). Moreover, in data set [3], the “Parasite tissue culture assay HFF” value was more than 10 µM. Besides, on TgENR, the “Activity in the enzyme-based assay” value was “completely inactive” and the inhibition at 1 µM came out at 25%.

`Oc1cc(Cl)ccc1Oc1ccc(Cn2cc(-c3ccccc3)nn2)cc1Cl` [Compound 16b, 5-Chloro-2-[2-chloro-4-[(4-phenyl-1H-1,2,3-triazol-1-yl)methyl]phenoxy]phenol]: the “Activity in the parasite-based assay” value in the data set with T. gondii tachyzoites is listed as “activity comparable to or better than that of triclosan”. In addition, the MIC50 with T. gondii tachyzoites (setting [4]) was 1 µM (≈ 0.412 µg/mL). In data set [3], the “Parasite tissue culture assay HFF” value was more than 10 µM. Besides, the inhibition at 1 µM at TgENR stood at 82%.

Turning to `C[Si](C)(C)c1cc(-c2ccc(Oc3ccc(Cl)cc3Cl)c(O)c2)no1` [Compound 20c, 2-(2,4-Dichlorophenoxy)-5-[5-(trimethylsilyl)-1,2-oxazol-3-yl]phenol], the MIC50 with T. gondii tachyzoites (setting [4]) was 7 µM (≈ 2.76 µg/mL). Moreover, the “Parasite tissue culture assay HFF” value in data set [3] was more than 10 µM. The inhibition at 1 µM at TgENR worked out at 25%.

For `CCCCc1cn(Cc2ccc(Oc3ccc(Cl)cc3Cl)c(O)c2)nn1` [Compound 9a, 5-[(4-Butyl-1H-1,2,3-triazol-1-yl)methyl]-2-(2,4-dichlorophenoxy)phenol], the “Activity in the parasite-based assay” value in the data set with T. gondii tachyzoites is “inactive”. For the same compound, the MIC50 in the data set on T. gondii tachyzoites (setting [4]) is more than 10 µM. The “Parasite tissue culture assay HFF” value in data set [3] was more than 10 µM. At TgENR, the IC50 was 38 nM, the “TgENR IC50 fold lower than that of analog 9c” value is recorded as “approximately 3 fold” and the inhibition at 1 µM stood at 94%.

In the case of `CCCCc1cc(-c2ccc(Oc3ccc(Cl)cc3O)c(Cl)c2)no1` [Compound 24a, 2-[4-(5-Butyl-1,2-oxazol-3-yl)-2-chlorophenoxy]-5-chlorophenol], the MIC50 with T. gondii tachyzoites (setting [4]) amounted to 8 µM (≈ 3.03 µg/mL). Further, the “Parasite tissue culture assay HFF” value in data set [3] was more than 10 µM. For the same compound, at TgENR, the IC50 is 18 nM and the inhibition at 1 µM amounted to 92%.

With `O=C(NCc1ccc(Oc2ccc(Cl)cc2O)c(Cl)c1)c1ccc2cc(O)ccc2c1` [Compound 37d, N-[3-Chloro-4-(4-chloro-2-hydroxyphenoxy)benzyl]-6-hydroxynaphthalene-2-carboxamide], the IC50 in the data set with T. gondii tachyzoites (setting [4]) was more than 10000 nM. Also, on TgENR, the “Activity in the enzyme-based assay” value was “Reasonable activity” and the inhibition at 1 µM was found to be 89%.

Turning to `Cc1cc(C(=O)NCc2ccc(Oc3ccc(Cl)cc3Cl)c(O)c2)no1` [Compound 33, N-[4-(2,4-Dichlorophenoxy)-3-hydroxybenzyl]-5-methyl-1,2-oxazole-3-carboxamide], in the data set on T. gondii tachyzoites (setting [4]), the MIC50 was determined as 10 µM (≈ 3.93 µg/mL). For the same compound, the inhibition at 1 µM on TgENR was found to be 96%.

For the compound `N#Cc1ccc(Oc2ccc(Cl)cc2Cl)c(O)c1` [Compound 27, 4-(2,4-Dichlorophenoxy)-3-hydroxybenzonitrile], in the data set with T. gondii tachyzoites (setting [4]), the MIC50 is 2 µM (≈ 0.56 µg/mL). In data set [3], the “Parasite tissue culture assay HFF” value is more than 10 µM. For the same compound, the inhibition at 1 µM at TgENR is 97%.

Turning to `O=C(c1ccc(Oc2ccc(Cl)cc2Cl)c(O)c1)N1CCOCC1` [Compound 30c, [4-(2,4-Dichlorophenoxy)-3-hydroxyphenyl](morpholin-4-yl)methanone], the IC50 in data set [1] and in data set [2] was more than 2 µg/mL in each case. The MIC50 with T. gondii tachyzoites (setting [4]) was more than 10 µM. The “Parasite tissue culture assay HFF” value in data set [3] is more than 10 µM. The inhibition at 1 µM on TgENR stood at 43%.

With `CCCCCCNCc1ccc(Oc2ccc(Cl)cc2Cl)c(O)c1` [Compound 39c, 2-(2,4-Dichlorophenoxy)-5-[(hexylamino)methyl]phenol], in data set [1], the IC50 was 2.75 µM and 0.857 µg/mL. Besides, the IC50 in data set [2] is more than 2 µg/mL. Further, in the data set with T. gondii tachyzoites, the “Activity in the parasite-based assay” value is on record as “activity comparable to or better than that of triclosan”. For the same compound, the MIC50 with T. gondii tachyzoites (setting [4]) turned out to be 3 µM (≈ 1.1 µg/mL). Also, at TgENR, the “Activity in the enzyme-based assay” value was “completely inactive” and the inhibition at 1 µM came to 16%.

On to `COc1cc(Cn2cc(CCO)nn2)ccc1Oc1ccc(Cl)cc1Cl` [Compound 8d, 2-[1-[4-(2,4-Dichlorophenoxy)-3-methoxybenzyl]-1H-1,2,3-triazol-4-yl]ethanol], for which the “Activity in the parasite-based assay” value in the data set with T. gondii tachyzoites was “lack of activity”. Also, the MIC50 in the data set on T. gondii tachyzoites (setting [4]) is more than 10 µM. Besides, the “Parasite tissue culture assay HFF” value in data set [3] is more than 10 µM. On TgENR, the “Activity in the enzyme-based assay” value was “lack of activity” and the inhibition at 1 µM came out at 12%.

On to `O=C(NCc1ccc(Oc2ccc(Cl)cc2O)c(Cl)c1)c1cc(-c2ccccc2)on1` [Compound 37b, N-[3-Chloro-4-(4-chloro-2-hydroxyphenoxy)benzyl]-5-phenyl-1,2-oxazole-3-carboxamide], for which the MIC50 in the data set on T. gondii tachyzoites (setting [4]) is more than 10 µM. The inhibition at 1 µM at TgENR was 80%.

Consider `Oc1cc(-c2cc(-c3ccccc3)on2)ccc1Oc1ccc(Cl)cc1Cl` [Compound 20b, 2-(2,4-Dichlorophenoxy)-5-(5-phenyl-1,2-oxazol-3-yl)phenol], for which, in the data set on T. gondii tachyzoites, the “Activity in the parasite-based assay” value is “completely inactive”. In addition, the MIC50 in the data set on T. gondii tachyzoites (setting [4]) is more than 10 µM. For the same compound, in data set [3], the “Parasite tissue culture assay HFF” value is more than 10 µM. Further, on TgENR, the “Activity in the enzyme-based assay” value was “completely inactive” and the inhibition at 1 µM is 40%.

With `CCCCc1cc(-c2ccc(Oc3ccc(Cl)cc3Cl)c(O)c2)no1` [Compound 20a, 5-(5-Butyl-1,2-oxazol-3-yl)-2-(2,4-dichlorophenoxy)phenol], the “Activity in the parasite-based assay” value in the data set with T. gondii tachyzoites is “completely inactive”. Moreover, the MIC50 in the data set on T. gondii tachyzoites (setting [4]) was more than 10 µM. Besides, in data set [3], the “Parasite tissue culture assay HFF” value is more than 10 µM. Moreover, at TgENR, the “Activity in the enzyme-based assay” value is “completely inactive” and the inhibition at 1 µM came to 59%.

Regarding `Oc1cc(Cl)ccc1Oc1ccc(-c2cc(-c3ccccc3)on2)cc1Cl` [Compound 24b, 5-Chloro-2-[2-chloro-4-(5-phenyl-1,2-oxazol-3-yl)phenoxy]phenol], the MIC50 with T. gondii tachyzoites (setting [4]) is 10 µM (≈ 3.98 µg/mL). For the same compound, the “Parasite tissue culture assay HFF” value in data set [3] was more than 10 µM. Moreover, at TgENR, the IC50 worked out at 28 nM and the inhibition at 1 µM stood at 88%.

On to `Oc1cc(Cl)ccc1Oc1ccc(CNc2ccccc2)cc1Cl` [Compound 41b, 5-Chloro-2-[2-chloro-4-[(phenylamino)methyl]phenoxy]phenol], for which, in the data set on T. gondii tachyzoites (setting [4]), the MIC50 is more than 10 µM. In data set [3], the “Parasite tissue culture assay HFF” value was more than 10 µM. Moreover, the inhibition at 1 µM on TgENR worked out at 94%.

With `CCCCc1cn(Cc2ccc(Oc3ccc(Cl)cc3O)c(Cl)c2)nn1` [Compound 16a, 2-[4-[(4-Butyl-1H-1,2,3-triazol-1-yl)methyl]-2-chlorophenoxy]-5-chlorophenol], in the data set with T. gondii tachyzoites (setting [4]), the MIC50 worked out at 0.25 µM (≈ 0.0981 µg/mL). In addition, in the data set on T. gondii tachyzoites (read-out: IC50 (MIC50) against Toxoplasma gondii tachyzoites), the IC50 was 250 nM. Besides, in data set [3], the “Toxicity to the host cells” value was “without apparent toxicity to the host cells” and the “Parasite tissue culture assay HFF” value is more than 10 µM. Also, the “TgENR IC50 fold higher than that of 16c” value at TgENR (43 vs 26 nM) worked out at 1.6 fold. Moreover, on TgENR, the inhibition at 1 µM was 90%.

With `Cc1cc(C(=O)NCc2ccc(Oc3ccc(Cl)cc3O)c(Cl)c2)no1` [Compound 37a, N-[3-Chloro-4-(4-chloro-2-hydroxyphenoxy)benzyl]-5-methyl-1,2-oxazole-3-carboxamide], the “Activity in the parasite-based assay” value in the data set with T. gondii tachyzoites is on record as “activity comparable to or better than that of triclosan”. In addition, the MIC50 in the data set with T. gondii tachyzoites (setting [4]) amounted to 5 µM (≈ 1.97 µg/mL). For the same compound, the inhibition at 1 µM on TgENR stood at 88%.
